Compound activity as filed in PubChem BioAssay.
M18AAP inhibitor: blocks P. falciparum M18 aspartyl aminopeptidase; 290,000 tested, 1.2% active; recombinant PfM18AAP, H-Glu-NHMec fluorogenic cleavage; AID 1822; inhibition, % at 7.35 µM;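 active = inhibition above the campaign mean inhibition over all tested compounds plus 3 SD, cut at about 28% in these data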;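 note: 0% = plate median of test compound wells and 100% = 2 mM ZnCl2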
Wee1 stabilizer: human Wee1 degradation inhibition, primary screen; HeLa Luc-Wee1K328M stability, luciferase luminescence; 100% = proteasome inhibitor MG132 effect; 220,000 tested, 1.2% active; P30291; reporter increase, % at 5 µM;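 active = activation above the mean of all tested compounds plus 3 SD, set per screening run, cut at about 8.8% in these data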;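 note: cells exposed to compound for 20 h before luminescence read; 0% = DMSO alone and 100% = MG132 at 30 µM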
zVAD death inh: L929 zVAD cell death inhibition | L929 zVAD necroptosis rescue, ATP luminescence, 24 h; with zVAD 60 µM | viability rescue, % at 10 µM | 220,000 tested, 0.38% active | AID 1377;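 active = activation, scaled between plate controls, above about 75%, limit read from the data; inactive = activation under that limit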;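 note: 0% = zVAD with DMSO and 100% = DMSO alone without zVAD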
RBBP9 inhibitor: human RBBP9 hydrolase inhibition; 220,000 tested, 0.2% active; AID 1515; inhibition, % at 7.94 µM; recombinant RBBP9, FP-Rh probe fluorescence polarization;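 active = inhibition above the campaign mean of all tested compounds plus 3 SD, cut at about 14% in these data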;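 note: plate controls were DMSO wells with RBBP9 for no effect and wells lacking RBBP9 protein for full effect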
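Assay system: recombinant human RBBP9; Reagent: Serine-hydrolase probe FP-Rh, 375 nM pre-mixing; Doses: 7.94 µM single dose, 0.794% DMSO; Incubation: 30 min then 45 min, 25 °C; Detection: fluorescence polarization (mP), excitation 525 nm, emission 598 nm; Evaluation: percent inhibition from mP, scaled between DMSO and no-protein wells.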
TNF death inh: TNF-alpha cell death inhibition in Jurkat FADD-/- cells. Jurkat FADD-/- TNF necroptosis rescue, ATP luminescence, 24 h; 0 = TNF only, 100 = no-TNF cells. activation (protection from cell death), % at 10 µM. 220,000 tested, 0.068% active;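 active = activation, meaning protection from cell death, of at least 50% relative to plate controls; inactive = activation below 50%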;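 note: necroptosis triggered by 40 ng/mL TNF-alpha added together with compound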
p97 ATPase inh: inhibitors of human p97 ATPase; recombinant p97 ATPase, Kinase-Glo ATP luminescence, 3 h; P55072; inhibition, % at 8 µM; 220,000 tested, 0.42% active; AID 1481; in the data active = inhibition above about 15%;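 note: 0% = DMSO vehicle and 100% = wells lacking enzyme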
Target sequence (P55072 whole entry, looked up): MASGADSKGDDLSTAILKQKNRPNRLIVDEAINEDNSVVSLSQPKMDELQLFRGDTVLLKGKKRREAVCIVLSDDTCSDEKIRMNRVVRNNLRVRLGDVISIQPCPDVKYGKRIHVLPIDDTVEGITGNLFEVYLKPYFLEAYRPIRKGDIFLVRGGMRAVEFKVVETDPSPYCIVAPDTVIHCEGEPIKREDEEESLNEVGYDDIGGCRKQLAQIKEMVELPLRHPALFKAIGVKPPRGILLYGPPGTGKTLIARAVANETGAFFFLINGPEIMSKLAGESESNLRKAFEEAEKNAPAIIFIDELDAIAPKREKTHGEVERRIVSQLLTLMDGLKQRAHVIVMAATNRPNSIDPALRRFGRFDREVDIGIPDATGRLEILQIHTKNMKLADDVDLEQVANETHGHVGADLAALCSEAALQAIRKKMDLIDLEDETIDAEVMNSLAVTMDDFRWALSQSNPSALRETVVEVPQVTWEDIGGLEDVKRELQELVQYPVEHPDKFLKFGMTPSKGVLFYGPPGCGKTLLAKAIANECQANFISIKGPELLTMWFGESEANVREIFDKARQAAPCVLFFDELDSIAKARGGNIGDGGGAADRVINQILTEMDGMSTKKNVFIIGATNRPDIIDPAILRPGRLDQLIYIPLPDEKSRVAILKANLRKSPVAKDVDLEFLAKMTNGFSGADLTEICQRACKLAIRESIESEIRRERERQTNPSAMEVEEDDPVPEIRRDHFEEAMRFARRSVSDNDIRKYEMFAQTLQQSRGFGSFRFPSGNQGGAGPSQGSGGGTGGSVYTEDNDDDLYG
zVAD necrop conf: confirmed blocker of zVAD induced death in L929 cells; shares compounds with zVAD death inh; L929 zVAD-induced necroptosis rescue, ATP luminescence, 24 h; activation (protection from necroptosis), % at 10 µM; 760 tested, 16% active; AID 463117;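 active = mean protection from necroptosis of at least 50% over duplicate tests; inactive = mean protection below 50%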;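 note: 0% = cells with zVAD alone and 100% = vehicle cells without zVAD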
Active calls of the source: *; · = no result shown; ! = a repeat was not active. This is a sample that favours compounds with a hit; in the whole collection about 2.7% have one here.

SMILES	M18AAP inhibitor	Wee1 stabilizer	zVAD death inh	RBBP9 inhibitor	TNF death inh	p97 ATPase inh	zVAD necrop conf
Cc1cccc(NC(=O)CSc2nnc(-c3n[nH]c4ccccc34)o2)c1	13	2	4	5	7	11	·
N/C(=N\NC(=O)Nc1ccc(Cl)cc1)c1ccccn1	18	1	81*	-2	1	4	3
CC(C)(C)c1ccc(NC(=O)Nc2ccc(OCC(=O)N3CCOCC3)cc2)cc1	1	2	80*	-2	2	3	40
COc1ccc(S(=O)(=O)N(C(=O)C(C)C)c2ccc3oc(=O)sc3c2)cc1	7	-2	0	-3	-4	0	·
CCN1CCN(Cc2ccc(NC(=O)c3ccc(C)c(NC(=O)c4ccnnc4)c3)cc2C(F)(F)F)CC1	·	·	76*	·	5	·	56*
O=c1cc(O)n(C2CCCCCC2)c(=O)[nH]1	9	·	·	·	·	·	·
CC(C)(C)C1CCc2nc(NC(=O)Cc3cn4ccsc4n3)sc2C1 (centres undefined)	4	0	76*	-12	4	6	23
CC(=O)c1c(C)[nH]c(C(=O)N2CCN(c3ccccn3)CC2)c1C	-1	·	·	·	·	·	·
COc1cc(/C=N/Nc2nc3ccccc3[nH]c2=O)ccc1O	0	-3	78*	-7	-3	-1	15
COc1ccc(-n2ncc3c(N4CCC(C)CC4)ncnc32)cc1	0	·	·	·	·	·	·
Cc1ccc(-n2nc3c(=O)n(CCCC(=O)N4CCC(C(N)=O)CC4)nc(C)c3c2C)cc1	0	·	·	·	·	·	·
O=C(O)c1ccccc1NC(=O)C1CCN(S(=O)(=O)c2cccc3nsnc23)CC1	-1	·	·	·	·	·	·
Cn1c(=O)[nH]c(=O)c2c1nc(N1CCCCCC1)n2CCOc1ccccc1	-2	-2	0	-4	-1	1	·
CC1C(=O)N2CCCc3cc(S(=O)(=O)N4CCC(C(N)=O)CC4)cc1c32 (centres undefined)	6	·	·	·	·	·	·
Cc1nc(-c2ccccc2)sc1-c1ccn[nH]1	-7	7	80*	-6	10	0	40
CC(=O)Nc1ccc(NC(=O)C(C)OC(=O)C2CCN(S(=O)(=O)c3cccs3)CC2)cc1 (centres undefined)	-6	-4	0	-11	2	3	·
NC(=O)c1ccc(NC(=O)COC(=O)C2CC(=O)N(Cc3ccccc3)C2)cc1 (centres undefined)	1	-3	7	-5	0	3	·
O=C(Nc1cnccn1)Nc1ccccc1Cl	-1	0	79*	-1	-2	3	2
O=C(Nc1nccs1)c1ccc(S(=O)(=O)NCc2cccs2)cc1	0	-1	100*	-6	22	2	85*
COc1ccccc1NC(=O)c1ccc(NC(=O)CNC(=O)c2ccc(OC)c(OC)c2)cc1	-5	·	·	·	·	·	·
c1cncc(-c2nc(NCCCn3ccnc3)c3ccccc3n2)c1	6	2	75*	-9	1	8	32
Cc1ccccc1N=C1c2ccccc2C(=O)C1[N+](=O)[O-] (centres undefined)	8	-2	3	-4	-2	3	·
Cc1ccc(/C(O)=C/c2nc3ccccc3oc2=O)cc1	13	-1	77*	-10	17	3	1
O=C(O)C1(c2ccccc2)CCN(S(=O)(=O)c2ccc(Br)cc2)CC1	-7	·	·	·	·	·	·
Cc1cc(NC(=O)c2ccc([N+](=O)[O-])cc2)n(CCC#N)n1	1	·	·	·	·	·	·
SMILES	M18AAP inhibitor	Wee1 stabilizer	zVAD death inh	RBBP9 inhibitor	TNF death inh	p97 ATPase inh	zVAD necrop conf
Nc1ccc(C(=O)Nc2nccs2)cc1	-2	2	81*	-4	21	0	40
Cc1cccc(N=c2oc3cc(O)ccc3cc2C(N)=O)c1	11	0	83*	-7	-4	1	20
NC(=O)c1ccc(-c2ncc(-c3ccccc3)o2)cc1	-3	-4	79*	-3	-5	-4	63*
COc1cc(/C=N/Nc2nc3ccccc3[nH]2)cc(OC)c1O	23	-3	87*	11	16	8	3
CC(C)Cc1nnc(NC(=O)CCC(=O)NCCc2ccc(Cl)cc2)s1	-11	·	·	·	·	·	·
COc1ccc(Nc2nnc(-c3ccc(O)cc3)c3ccccc23)cc1	-6	-4	75*	-1	-7	8	39
CC(C)(C)c1cc(NC(=O)Nc2ccc(Br)cc2Cl)no1	-10	3	76*	-12	2	1	2
CCCc1cc(C(=O)N/N=C/c2cccn2C)cs1	-1	·	·	·	·	·	·
Oc1ccc(Nc2nnc(-c3ccc(O)cc3)c3ccccc23)cc1	12	3	81*	-4	-2	11	1
C=CCNC(=S)N1CCN(C2CCCCC2)CC1	3	1	-1	1	0	2	·
O=C(Nc1ccccc1C(=O)O)c1ccc(Br)c(S(=O)(=O)NCc2ccccc2)c1	-4	-1	2	-8	1	6	·
CC(=O)c1sc(Nc2ccccn2)nc1C	4	-2	96*	12	-4	3	1
O=C(O)c1cc(N/N=C/c2c[nH]c3ccccc23)ccc1Cl	7	·	·	·	·	·	·
COc1ccc(-c2nnc(SCC(=O)O)n2Cc2ccccc2)cc1	-4	·	·	·	·	·	·
COc1cccc(-c2c(C#N)c(SC)nc3cc(C)nn23)c1	-10	-2	-1	-12	0	-6	·
COc1ccc(NS(=O)(=O)c2ccc3c(c2)CCO3)cc1	5	4	1	-7	45	1	·
CCCN1C(=O)/C(=C/c2ccc(C)s2)NC1=S	-1	-1	92*	7	30	0	87*
Cc1ccc2[nH]c(C(=O)O)c(-c3ccccc3)c2c1	11	-1	0	-6	-2	5	·
COc1cc2[nH]c3c(Cl)ncnc3c2cc1OC	2	4	77*	-2	2	7	13
O=C(Nc1ccc(-c2csc(Nc3ccc(Cl)cc3)n2)cc1)c1cccc(C(F)(F)F)c1	·	·	82*	·	8	·	39
Cc1c(Cl)cccc1NC(=O)Nc1cc(C(C)(C)C)on1	3	·	·	·	·	·	·
O=C(O)/C=C/c1ccc([N+](=O)[O-])o1	5	-3	0	-10	-2	5	·
Cc1ccc(C)c(C2=NNC(=NCc3ccccc3)SC2)c1	2	2	77*	-12	95*	0	25
Cc1ccc(CC2SC(N)=NC2=O)cc1 (centres undefined)	-3	4	83*	-5	3	8	3
